Source: ChEMBL document CHEMBL4190271, “Semisynthesis and Kappa-Opioid Receptor Activity of Derivatives of Columbin, a Furanolactone Diterpene” (J Nat Prod, 2017)

Experiments:
Format in all cases: functional, cell-based
[1] = target: T1, Kappa-type opioid receptor (Homo sapiens, UniProt P41145); test: Agonist activity at human kappa-type opioid receptor expressed in CHO-K1 cells assessed as inhibition of forskolin-induced cAMP accumulation after 30 mins by luminescence-based assay
Method in brief: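 CHO-K1 cells stably expressing human κ-opioid receptor, tested in a HitHunter cAMP assay for inhibition of forskolin-induced cAMP accumulation, run per the manufacturer's directions. Compounds were tested up to 50 μM. Emax is expressed relative to salvinorin A, set at 100%. EC50 and Emax are given as means ± SEM of at least 2 independent experiments, each run in triplicate.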

[2] = target: T1, Kappa-type opioid receptor; test: Agonist activity at human kappa-type opioid receptor expressed in CHO-K1 cells assessed as inhibition of forskolin-induced cAMP accumulation after 30 mins by luminescence-based assay relative to columbin
[3] = target: T1, Kappa-type opioid receptor; test: Agonist activity at human kappa-type opioid receptor expressed in CHO-K1 cells assessed as inhibition of forskolin-induced cAMP accumulation up to 50 uM after 30 mins by luminescence-based assay
Method in brief: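 CHO-K1 cells stably expressing human κ-opioid receptor; HitHunter cAMP assay, run per the kit directions, measuring inhibition of forskolin-induced cAMP accumulation. Compounds tested up to 50 μM. Reference agonist sets E_max = 100%. EC₅₀ and E_max given as means ± standard error of the mean from n ≥ 2 independent experiments, each in triplicate.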

T1 sequence (P41145 whole entry): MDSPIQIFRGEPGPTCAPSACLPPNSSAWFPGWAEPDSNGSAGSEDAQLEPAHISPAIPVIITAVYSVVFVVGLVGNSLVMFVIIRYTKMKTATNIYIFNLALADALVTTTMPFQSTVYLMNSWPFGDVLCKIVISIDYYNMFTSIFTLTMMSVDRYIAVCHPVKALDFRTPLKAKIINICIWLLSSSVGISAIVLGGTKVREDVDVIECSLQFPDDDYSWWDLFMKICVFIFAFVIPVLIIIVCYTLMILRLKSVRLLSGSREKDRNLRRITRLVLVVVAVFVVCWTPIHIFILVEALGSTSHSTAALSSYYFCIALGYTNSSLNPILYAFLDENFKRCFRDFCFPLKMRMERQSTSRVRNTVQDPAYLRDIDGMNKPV

Emax [3] [%]	Compound	EC50 [1] [µM]	Emax [1] [%]	fold change (FC) [2]
–	C[C@@]12C[C@H](c3ccoc3)OC(=O)[C@@H]1CC[C@]1(C)[C@H]2[C@@H]2OC(=O)[C@@]1(O)[C@H](O)[C@@H]2O	16	100	> 3.1
0	C[C@@]12C[C@H](c3ccoc3Br)OC(=O)[C@@H]1CC[C@]1(C)[C@H]2[C@H]2C=C[C@]1(O)C(=O)O2	> 50	–	–
–	C[C@@]12C[C@H](c3ccoc3)OC(=O)[C@@H]1CC[C@]1(C)[C@H]2[C@H]2C=C[C@]1(OC(=O)/C=C/c1ccccc1)C(=O)O2	6	100	> 8.3
0	CC(=O)O[C@@H]1[C@H]2OC(=O)[C@@](O)([C@@H]1OC(C)=O)[C@]1(C)CC[C@H]3C(=O)O[C@@H](c4ccoc4)C[C@@]3(C)[C@H]21	> 50	–	–
–	C[C@@]12C[C@H](c3ccoc3)OC(=O)[C@@H]1CC[C@]1(C)[C@H]2[C@H]2CC[C@]1(O)C(=O)O2	2	100	> 25
–	CC(=O)O[C@@]12C=C[C@@H](OC1=O)[C@H]1[C@]3(C)C[C@H](c4ccoc4)OC(=O)[C@@H]3CC[C@]12C	8	100	> 6.3
–	COCO[C@@]12C=C[C@@H](OC1=O)[C@H]1[C@]3(C)C[C@H](c4ccoc4)OC(=O)[C@@H]3CC[C@]12C	12	100	> 4.2
0	C[C@@]12C[C@H](c3ccoc3Br)OC(=O)[C@@H]1CC[C@]1(C)[C@H]2[C@@H]2OC(=O)[C@@]1(O)[C@@H](Br)[C@@H]2Br	> 50	–	–

Compound	Emax [3] [%]	EC50 [1] [µM]	Emax [1] [%]	fold change (FC) [2]
C[C@@]12C[C@H](c3ccoc3)OC(=O)[C@@H]1CC[C@]1(C)[C@H]2[C@H]2C=C[C@]1(O)C(=O)O2	0	> 50	–	–
